Laboratory results taken from ChEMBL document CHEMBL1165946, “Development of antiproliferative phenylmaleimides that activate the unfolded protein response” (Bioorg Med Chem, 2010).
Calls of active or inactive are those of the source. The calls are words filed in the database; no cut-off is given here.

Legend:
[1] = Cytotoxicity against human Hep3B cells after 48 hrs by alamar blue assay; type: functional, cell-based, Hep 3B2
Procedure, shortened: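 HEP3B cells in EMEM with 10% heat-inactivated FBS, 2 mmol/L L-glutamine, penicillin/streptomycin, 37 °C, 5% CO2, used in exponential growth. Exposed 48 h to 1.6–50 µM of each analog. Alamar blue then added for a further 6 h at 37 °C and fluorescence read. Growth given as % treated/control; IC50 is the concentration giving 50% reduction of cell number versus untreated controls.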

[2] = Upregulation of unfolded protein response-related GADD34 gene expression in human Hep3B cells at 10 uM after 1 hr by RT-PCR analysis; type: functional, cell-based; details: Hep 3B2
Procedure, shortened: (§1)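 HEP3B cells treated 1 h with 10 µM analogue, compared with untreated cells. Gene expression measured by real-time PCR with SYBR chemistry and gene-specific primer pairs, triplicate wells, GAPDH as endogenous control. Analysed by the comparative Ct method and expressed as fold induction over untreated control (n = 3, SD). Significance set at p <0.05.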

[3] = Upregulation of unfolded protein response-related TRIB3 gene expression in human Hep3B cells at 10 uM after 1 hr by RT-PCR analysis; type: functional, cell-based; details: Hep 3B2; procedure, shortened: as §1
[4] = test system: Hep 3B2; assay: Effect on stress-inducible CDKN1A gene expression in human Hep3B cells at 1 to 50 uM after 1 hr by RT-PCR analysis; type: functional, cell-based
[5] = test system: Hep 3B2; assay: Effect on stress-inducible […] gene expression in human Hep3B cells at 1 to 50 uM after 1 hr by RT-PCR analysis; type: functional, cell-based
[6] = test system: Hep 3B2; assay: Effect on stress-inducible CHEK1 gene expression in human Hep3B cells at 1 to 50 uM after 1 hr by RT-PCR analysis; type: functional, cell-based
[7] = test system: Hep 3B2; assay: Effect on stress-inducible BRCA1 gene expression in human Hep3B cells at 1 to 50 uM after 1 hr by RT-PCR analysis; type: functional, cell-based
[8] = test system: Hep 3B2; assay: Effect on stress-inducible MDM2 gene expression in human Hep3B cells at 1 to 50 uM after 1 hr by RT-PCR analysis; type: functional, cell-based
[9] = test system: Hep 3B2; assay: Effect on stress-inducible GADD45B gene expression in human Hep3B cells at 1 to 50 uM after 1 hr by RT-PCR analysis; type: functional, cell-based
[10] = target: T1, Eukaryotic translation initiation factor 2-alpha kinase 3 (Homo sapiens) (UniProt Q9NZJ5); assay: Induction of PERK-mediated phosphorylation of eIF2alpha in human Hep3B cells at 2 to 10 uM after 1 to 6 hrs by Western blot analysis; type: cell-based; details: Hep 3B2
T1 sequence (whole entry): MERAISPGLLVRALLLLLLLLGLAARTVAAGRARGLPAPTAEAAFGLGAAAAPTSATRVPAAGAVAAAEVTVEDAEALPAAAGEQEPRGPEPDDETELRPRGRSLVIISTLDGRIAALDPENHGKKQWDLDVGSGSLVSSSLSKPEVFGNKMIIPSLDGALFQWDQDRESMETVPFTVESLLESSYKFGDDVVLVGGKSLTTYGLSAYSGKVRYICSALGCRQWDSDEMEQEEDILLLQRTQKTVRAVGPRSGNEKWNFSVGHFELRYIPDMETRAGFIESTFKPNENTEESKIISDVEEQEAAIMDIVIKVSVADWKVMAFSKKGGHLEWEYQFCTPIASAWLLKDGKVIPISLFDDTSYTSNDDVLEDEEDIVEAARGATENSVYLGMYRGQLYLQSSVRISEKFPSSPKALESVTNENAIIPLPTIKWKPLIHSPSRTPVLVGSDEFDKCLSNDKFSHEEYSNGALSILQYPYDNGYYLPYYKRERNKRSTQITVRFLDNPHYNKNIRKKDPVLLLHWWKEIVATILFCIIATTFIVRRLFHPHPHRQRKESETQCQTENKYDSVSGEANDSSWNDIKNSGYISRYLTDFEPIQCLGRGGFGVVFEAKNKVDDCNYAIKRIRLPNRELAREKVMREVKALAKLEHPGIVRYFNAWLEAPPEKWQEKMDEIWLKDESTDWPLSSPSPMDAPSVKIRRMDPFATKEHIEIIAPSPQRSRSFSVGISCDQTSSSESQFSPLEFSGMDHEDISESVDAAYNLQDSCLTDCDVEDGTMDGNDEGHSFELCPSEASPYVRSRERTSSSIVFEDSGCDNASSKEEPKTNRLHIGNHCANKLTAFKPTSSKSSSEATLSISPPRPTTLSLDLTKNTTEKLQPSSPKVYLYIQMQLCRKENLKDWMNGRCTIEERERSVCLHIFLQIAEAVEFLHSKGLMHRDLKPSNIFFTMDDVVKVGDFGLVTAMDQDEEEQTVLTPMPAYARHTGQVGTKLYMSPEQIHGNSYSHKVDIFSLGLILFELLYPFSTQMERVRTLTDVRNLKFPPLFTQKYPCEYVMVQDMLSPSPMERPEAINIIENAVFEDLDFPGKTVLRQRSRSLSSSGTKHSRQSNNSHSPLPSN

[11] = target: T1, Eukaryotic translation initiation factor 2-alpha kinase 3 (Homo sapiens); assay: Induction of PERK-mediated phosphorylation of eIF2alpha in human Hep3B cells at 50 uM after 1 hr by Western blot analysis; type: cell-based; details: Hep 3B2
[12] = Upregulation of unfolded protein response-related DDIT3 gene expression in human Hep3B cells at 10 uM after 1 hr by RT-PCR analysis relative to control; type: functional, cell-based; details: Hep 3B2; procedure, shortened: as §1
[13] = Upregulation of unfolded protein response-related ATF4 gene expression in human Hep3B cells at 10 uM after 1 hr by RT-PCR analysis relative to control; type: functional, cell-based; details: Hep 3B2; procedure, shortened: as §1
[14] = Upregulation of unfolded protein response-related HSPA1A gene expression in human Hep3B cells at 10 uM after 1 hr by RT-PCR analysis relative to control; type: functional, cell-based; details: Hep 3B2; procedure, shortened: as §1

| Compound | IC50 [1] [µM] | other results |
| --- | --- | --- |
| CCCCOc1ccc(N2C(=O)C(SCCO)=C(SCCO)C2=O)cc1 | 5 |  |
| COc1cccc(N2C(=O)C(SCCO)=C(SCCO)C2=O)c1 | 9 |  |
| O=C1C(SCCO)=C(SCCO)C(=O)N1c1ccc(-c2ccccc2)cc1 | 0.7 | Activity [2]: Active; Activity [3]: Active; Activity [4]: inactive; Activity [5]: inactive; Activity [6]: inactive; Activity [7]: inactive; Activity [8]: inactive; Activity [9]: inactive; Activity [10]: Active; Activity [11]: Toxic |
| O=C1C(SCCO)=C(SCCO)C(=O)N1c1ccc(O)cc1 | > 100 |  |
| COc1ccc(N2C(=O)C(SCCO)=C(SCCO)C2=O)cc1 | 6 |  |
| O=C1C(SCCO)=C(SCCO)C(=O)N1c1ccc(Cl)cc1 | 7 |  |
| O=C1C(SCCO)=C(SCCO)C(=O)N1c1cccc2ccccc12 | 4 |  |
| CC(=O)c1ccc(N2C(=O)C(SCCO)=C(SCCO)C2=O)cc1 | 10 |  |
| O=C1C(SCCO)=C(SCCO)C(=O)N1c1ccc(Oc2ccccc2)cc1 | > 100 | fold change (FC) [12]: 2; fold change (FC) [13]: 2 |
| O=C1C(SCCO)=C(SCCO)C(=O)N1c1ccc2ccccc2c1 | 3.5 |  |
| O=C1C(SCCO)=C(SCCO)C(=O)N1c1ccccc1I | 9 |  |
| Cc1cc(Cl)ccc1N1C(=O)C(SCCO)=C(SCCO)C1=O | 8 |  |
| O=C1C(SCCO)=C(SCCO)C(=O)N1c1ccc(F)cc1 | 9 |  |
| O=C1C(SCCO)=C(SCCO)C(=O)N1Cc1cccc(Cl)c1 | 2.5 |  |
| COc1cc(OC)cc(N2C(=O)C(SCCO)=C(SCCO)C2=O)c1 | 9 |  |
| O=C1C(SCCO)=C(SCCO)C(=O)N1c1ccccc1F | 9 |  |
| Cc1ccccc1-c1ccc(N2C(=O)C(SCCO)=C(SCCO)C2=O)cc1C | 10 | fold change (FC) [12]: 2; fold change (FC) [13]: 2 |
| O=C1C(SCCO)=C(SCCO)C(=O)N1CCc1ccccc1 | 2 | fold change (FC) [14]: 15.3; fold change (FC) [12]: 2; fold change (FC) [13]: 2 |
| CC(=O)Nc1ccc(N2C(=O)C(SCCO)=C(SCCO)C2=O)cc1 | > 100 | fold change (FC) [12]: 2; fold change (FC) [13]: 2; Activity [10]: inactive |
| CCOc1ccc(N2C(=O)C(SCCO)=C(SCCO)C2=O)cc1 | 6 |  |
| COc1ccc(-c2ccc(N3C(=O)C(SCCO)=C(SCCO)C3=O)cc2)cc1 | 3 |  |
| N#Cc1ccc(N2C(=O)C(SCCO)=C(SCCO)C2=O)cc1 | 9 |  |
| CN(C)c1ccc(N2C(=O)C(SCCO)=C(SCCO)C2=O)cc1 | 9 |  |
| O=C1C(SCCO)=C(SCCO)C(=O)N1c1ccc2cc3ccccc3cc2c1 | 1.8 |  |
| O=C1C(SCCO)=C(SCCO)C(=O)N1c1ccc(OC(F)(F)F)cc1 | 4 |  |
| O=C1C(SCCO)=C(SCCO)C(=O)N1CCc1cccc(Cl)c1 | 1 |  |
| O=C1C(SCCO)=C(SCCO)C(=O)N1c1ccccc1 | 70 | fold change (FC) [12]: 2; fold change (FC) [13]: 2 |
| Cc1cccc(N2C(=O)C(SCCO)=C(SCCO)C2=O)c1 | 7 |  |
| O=C1C(SCCO)=C(SCCO)C(=O)N1c1ccc(-c2ccc([N+](=O)[O-])cc2)cc1 | 4 | fold change (FC) [14]: 17; fold change (FC) [12]: 2; fold change (FC) [13]: 2 |
| O=C1C(SCCO)=C(SCCO)C(=O)N1Cc1ccccc1 | 5 |  |
